Assays:
Format in all cases: functional
Prevotella bivia = test: Antimicrobial activity against Prevotella bivia under anaerobic conditions after 44 hrs by CLSI-M11-47 protocol based agar dilution method
In short: (§1)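 Clinical isolates were stored at −70°C in 20% skim milk and identified phenotypically or by partial 16S rRNA sequencing. Each strain was subcultured twice from frozen stock. Cell paste from 48-h cultures was suspended in brucella broth to a 0.5 McFarland standard. About 10^5 CFU per spot were applied by Steers replicator to agar dilution plates prepared on the day of testing. Plates were incubated 44 h at 37°C in an anaerobic chamber. MIC was taken as the lowest concentration giving complete inhibition or marked reduction of growth versus the drug-free control.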

Clostridium bolteae = test: Antimicrobial activity against Clostridium bolteae under anaerobic conditions after 44 hrs by CLSI-M11-47 protocol based agar dilution method; conditions: Enterocloster bolteae
In short: (§2)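 Reference agar dilution per CLSI M11-A7 with plates made on test day. Clinical isolates were stored at −70°C in 20% skim milk, subcultured twice, and 48-h cell paste was suspended in brucella broth to 0.5 McFarland. About 10^5 CFU/spot was applied with a Steers replicator. Plates were incubated 44 h at 37°C anaerobically. MIC was the lowest concentration giving complete inhibition or marked growth reduction versus the drug-free control.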

Eubacterium contortum = test: Antimicrobial activity against Eubacterium contortum under anaerobic conditions after 44 hrs by CLSI-M11-47 protocol based agar dilution method; conditions: Faecalicatena contorta; in short: as §2
Phocaeicola vulgatus = test: Antimicrobial activity against Bacteroides vulgatus under anaerobic conditions after 44 hrs by CLSI-M11-47 protocol based agar dilution method; in short: as §2
Eubacterium saburreum = test: Antimicrobial activity against Eubacterium saburreum under anaerobic conditions after 44 hrs by CLSI-M11-47 protocol based agar dilution method; conditions: Lachnoanaerobaculum saburreum; in short: as §2
[1] = tested on: Peptostreptococcus stomatis; test: Antimicrobial activity against Peptostreptococcus stomatis under anaerobic conditions after 44 hrs by CLSI-M11-47 protocol based agar dilution method; in short: as §1
Eubacterium cylindroides = test: Antimicrobial activity against Eubacterium cylindroides under anaerobic conditions after 44 hrs by CLSI-M11-47 protocol based agar dilution method; conditions: Faecalitalea cylindroides; in short: as §2
Bacteroides ovatus = test: Antimicrobial activity against Bacteroides ovatus under anaerobic conditions after 44 hrs by CLSI-M11-47 protocol based agar dilution method; in short: as §2
Clostridium glycolicum = test: Antimicrobial activity against Clostridium glycolicum under anaerobic conditions after 44 hrs by CLSI-M11-47 protocol based agar dilution method; conditions: Terrisporobacter glycolicus; in short: as §2
Prevotella bergensis = test: Antimicrobial activity against Prevotella bergensis under anaerobic conditions after 44 hrs by CLSI-M11-47 protocol based agar dilution method; conditions: Hallella bergensis; in short: as §1
Peptoniphilus lacrimalis = test: Antimicrobial activity against Peptoniphilus lacrimalis under anaerobic conditions after 44 hrs by CLSI-M11-47 protocol based agar dilution method; in short: as §1
Schaalia odontolytica = test: Antimicrobial activity against Actinomyces odontolyticus under anaerobic conditions after 44 hrs by CLSI-M11-47 protocol based agar dilution method; in short: as §2
Anaerococcus murdochii = test: Antimicrobial activity against Anaerococcus murdochii under anaerobic conditions after 44 hrs by CLSI-M11-47 protocol based agar dilution method; in short: as §2
Collinsella aerofaciens = test: Antimicrobial activity against Colinsella aerofaciens under anaerobic conditions after 44 hrs by CLSI-M11-47 protocol based agar dilution method; in short: as §2
Fusobacterium varium = test: Antimicrobial activity against Fusobacterium varium under anaerobic conditions after 44 hrs by CLSI-M11-47 protocol based agar dilution method; in short: as §1
[2] = tested on: Paeniclostridium sordellii; test: Antimicrobial activity against Clostridium sordellii under anaerobic conditions after 44 hrs by CLSI-M11-47 protocol based agar dilution method; conditions: Paraclostridium sordellii; in short: as §2
Schaalia meyeri = test: Antimicrobial activity against Actinomyces meyeri under anaerobic conditions after 44 hrs by CLSI-M11-47 protocol based agar dilution method; in short: as §2
Clostridium aldenense = test: Antimicrobial activity against Clostridium aldenense under anaerobic conditions after 44 hrs by CLSI-M11-47 protocol based agar dilution method; conditions: Enterocloster aldenensis; in short: as §2
Clostridium perfringens = test: Antimicrobial activity against Clostridium perfringens under anaerobic conditions after 44 hrs by CLSI-M11-47 protocol based agar dilution method
Peptoniphilus harei = test: Antimicrobial activity against Peptoniphilus harei under anaerobic conditions after 44 hrs by CLSI-M11-47 protocol based agar dilution method; in short: as §1
Prevotella nanceiensis = test: Antimicrobial activity against Prevotella nanceiensis under anaerobic conditions after 44 hrs by CLSI-M11-47 protocol based agar dilution method; conditions: Hoylesella nanceiensis; in short: as §1
Clostridium cadaveris = test: Antimicrobial activity against Clostridium cadaveris under anaerobic conditions after 44 hrs by CLSI-M11-47 protocol based agar dilution method; in short: as §2
Fusobacterium nucleatum = test: Antimicrobial activity against Fusobacterium nucleatum under anaerobic conditions after 44 hrs by CLSI-M11-47 protocol based agar dilution method; in short: as §1
Atopobium parvulum = test: Antimicrobial activity against Atopobium parvulum under anaerobic conditions after 44 hrs by CLSI-M11-47 protocol based agar dilution method; conditions: Lancefieldella parvula; in short: as §2
[3] = tested on: Clostridium celerecrescens; test: Antimicrobial activity against Clostridium celerecrescens under anaerobic conditions after 44 hrs by CLSI-M11-47 protocol based agar dilution method; conditions: Lacrimispora celerecrescens; in short: as §2
Clostridium hylemonae = test: Antimicrobial activity against Clostridium hylemonae under anaerobic conditions after 44 hrs by CLSI-M11-47 protocol based agar dilution method; in short: as §2
Clostridium tertium = test: Antimicrobial activity against Clostridium tertium under anaerobic conditions after 44 hrs by CLSI-M11-47 protocol based agar dilution method; in short: as §2
Clostridium symbiosum = test: Antimicrobial activity against Clostridium symbiosum under anaerobic conditions after 44 hrs by CLSI-M11-47 protocol based agar dilution method; in short: as §2
Bacteroides caccae = test: Antimicrobial activity against Bacteroides caccae under anaerobic conditions after 44 hrs by CLSI-M11-47 protocol based agar dilution method; in short: as §2
Prevotella buccae = test: Antimicrobial activity against Prevotella buccae under anaerobic conditions after 44 hrs by CLSI-M11-47 protocol based agar dilution method; conditions: Segatella buccae; in short: as §1
Clostridioides difficile = test: Antimicrobial activity against Clostridium difficile under anaerobic conditions after 44 hrs by CLSI-M11-47 protocol based agar dilution method; in short: as §2
[4] = tested on: Paraclostridium bifermentans; test: Antimicrobial activity against Clostridium bifermentans under anaerobic conditions after 44 hrs by CLSI-M11-47 protocol based agar dilution method; in short: as §2

CCC[C@@H]1C[C@@H](C(=O)N[C@@H]([C@H]2O[C@H](SC)[C@H](O)[C@@H](O)[C@H]2O)[C@H](C)Cl)N(C)C1 [CLINDAMYCIN]
64 µg/mL: MIC90 (Peptoniphilus lacrimalis) | MIC90 (Anaerococcus murdochii) | MIC90 (Peptoniphilus harei)
> 128 µg/mL: MIC90 (Prevotella bivia) | MIC90 (Phocaeicola vulgatus) | MIC90 (Bacteroides ovatus) | MIC90 (Bacteroides caccae) | MIC90 (Prevotella buccae)
≤ 0.03 µg/mL: MIC50 (Prevotella bivia) | MIC50 [1] | MIC50 (Prevotella bergensis) | MIC50 (Prevotella nanceiensis) | MIC50 (Prevotella buccae)
0.125 µg/mL: MIC50 (Peptoniphilus lacrimalis) | MIC50 (Anaerococcus murdochii) | MIC50 (Peptoniphilus harei)
0.5 µg/mL: MIC50 (Clostridium bolteae) | MIC50 (Clostridium aldenense)
0.06 µg/mL: MIC50 (Eubacterium contortum) | MIC50 (Eubacterium saburreum) | MIC50 (Eubacterium cylindroides) | MIC50 (Schaalia odontolytica) | MIC50 (Collinsella aerofaciens) | MIC50 (Schaalia meyeri) | MIC50 (Fusobacterium nucleatum) | MIC90 (Fusobacterium nucleatum) | MIC50 (Atopobium parvulum)
4 µg/mL: MIC50 (Phocaeicola vulgatus) | MIC50 (Bacteroides ovatus) | MIC90 (Fusobacterium varium) | MIC50 (Bacteroides caccae)
1 µg/mL: MIC90 (Clostridium perfringens)
2 µg/mL: MIC90 (Clostridium bolteae) | MIC90 (Eubacterium contortum) | MIC90 (Eubacterium saburreum) | MIC90 (Eubacterium cylindroides) | MIC50 (Clostridium glycolicum) | MIC90 (Collinsella aerofaciens) | MIC50 (Fusobacterium varium) | MIC50 [2] | MIC90 (Clostridium aldenense) | MIC50 (Clostridium cadaveris) | MIC90 (Atopobium parvulum) | MIC50 [3] | MIC50 (Clostridium hylemonae) | MIC50 (Clostridium tertium) | MIC50 (Clostridium symbiosum) | MIC50 (Clostridioides difficile) | MIC50 [4]
0.25 µg/mL: MIC90 [1] | MIC50 (Clostridium perfringens)
128 µg/mL: MIC90 (Clostridium glycolicum) | MIC90 (Prevotella bergensis) | MIC90 (Schaalia odontolytica) | MIC90 [2] | MIC90 (Schaalia meyeri) | MIC90 (Prevotella nanceiensis) | MIC90 (Clostridium cadaveris) | MIC90 [3] | MIC90 (Clostridium hylemonae) | MIC90 (Clostridium tertium) | MIC90 (Clostridium symbiosum) | MIC90 (Clostridioides difficile) | MIC90 [4]

Cc1ncc([N+](=O)[O-])n1CCO [METRONIDAZOLE]
0.06 µg/mL: MIC50 (Clostridium bolteae) | MIC50 (Clostridium aldenense)
0.5 µg/mL: MIC50 (Eubacterium contortum) | MIC50 (Eubacterium saburreum) | MIC50 [1] | MIC50 (Eubacterium cylindroides) | MIC50 (Clostridium glycolicum) | MIC50 (Prevotella bergensis) | MIC50 (Collinsella aerofaciens) | MIC90 (Fusobacterium varium) | MIC50 [2] | MIC50 (Prevotella nanceiensis) | MIC50 (Clostridium cadaveris) | MIC50 (Atopobium parvulum) | MIC50 [3] | MIC50 (Clostridium hylemonae) | MIC50 (Clostridium tertium) | MIC50 (Clostridium symbiosum) | MIC50 (Prevotella buccae) | MIC50 (Clostridioides difficile) | MIC50 [4]
4 µg/mL: MIC90 (Clostridium glycolicum) | MIC90 (Peptoniphilus lacrimalis) | MIC90 (Anaerococcus murdochii) | MIC90 [2] | MIC90 (Clostridium perfringens) | MIC90 (Peptoniphilus harei) | MIC90 (Clostridium cadaveris) | MIC90 [3] | MIC90 (Clostridium hylemonae) | MIC90 (Clostridium tertium) | MIC90 (Clostridium symbiosum) | MIC90 (Clostridioides difficile) | MIC90 [4]
> 32 µg/mL: MIC50 (Schaalia odontolytica) | MIC90 (Schaalia odontolytica) | MIC50 (Schaalia meyeri) | MIC90 (Schaalia meyeri)
≤ 0.03 µg/mL: MIC50 (Fusobacterium nucleatum)
1 µg/mL: MIC50 (Prevotella bivia) | MIC90 (Eubacterium contortum) | MIC50 (Phocaeicola vulgatus) | MIC90 (Eubacterium saburreum) | MIC90 [1] | MIC90 (Eubacterium cylindroides) | MIC50 (Bacteroides ovatus) | MIC50 (Peptoniphilus lacrimalis) | MIC50 (Anaerococcus murdochii) | MIC90 (Collinsella aerofaciens) | MIC50 (Peptoniphilus harei) | MIC90 (Atopobium parvulum) | MIC50 (Bacteroides caccae) | MIC90 (Prevotella buccae)
2 µg/mL: MIC90 (Prevotella bivia) | MIC90 (Phocaeicola vulgatus) | MIC90 (Bacteroides ovatus) | MIC90 (Prevotella bergensis) | MIC50 (Clostridium perfringens) | MIC90 (Prevotella nanceiensis) | MIC90 (Bacteroides caccae)
0.25 µg/mL: MIC90 (Clostridium bolteae) | MIC50 (Fusobacterium varium) | MIC90 (Clostridium aldenense) | MIC90 (Fusobacterium nucleatum)

Source: ChEMBL document CHEMBL1255409, “In vitro activity of ceftaroline against 623 diverse strains of anaerobic bacteria” (2010)
